# GPR7 antag – blocks human GPR7 receptor signaling; P48145; GPR7-expressing cells, fluorescence antagonist assay; inhibition, % at 4.4 µM; 290,000 compounds, 1.1% hits; in the data active = inhibition above about 16%, passing the limit was not always enough;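 note: cells stimulated with the agonist NPW; 0% = agonist with vehicle and 100% = vehicle without agonist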
# Target sequence (P48145 whole entry, looked up): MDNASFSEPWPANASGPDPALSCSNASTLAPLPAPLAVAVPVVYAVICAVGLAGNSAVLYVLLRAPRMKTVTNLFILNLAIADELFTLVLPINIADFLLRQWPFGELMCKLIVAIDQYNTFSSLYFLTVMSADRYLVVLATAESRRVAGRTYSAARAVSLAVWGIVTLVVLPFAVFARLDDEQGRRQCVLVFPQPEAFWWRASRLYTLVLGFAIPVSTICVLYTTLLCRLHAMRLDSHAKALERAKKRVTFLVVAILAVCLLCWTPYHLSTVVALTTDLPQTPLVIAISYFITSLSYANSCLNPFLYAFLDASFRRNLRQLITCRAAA
# TRPML3 ag – activates the human TRPML3 channel; 220,000 compounds, 0.29% hits; activation, % at 3 µM; Q8TDD5; HEK293 TRPML3-YFP, Fluo-8 calcium fluorescence; 100% = the carbachol control signal;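 active = activation above its plate's cutoff, the mean activation of the plate's test wells plus 3 SD, cut at about 12% in these data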;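 note: 0% = DMSO only wells and 100% = carbachol wells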
#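 Test system: HEK293 cells stably carrying human TRPML3-YFP; Doses: single dose, 3 µM final nominal compound, 0.3% DMSO final; Schedule: dye loading 1 h 37 °C then 30 min ambient, 125 s read; Technique: Fluo-8 calcium fluorescence; Benchmarks: high control carbachol 87 µM, low control DMSO.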
# OX1R antag-1 – human HCRTR1 antagonism; O43613; CHO/OX1R cells, Fluo-8 calcium fluorescence, orexin A; inhibition, % at 5 µM; 330,000 compounds, 0.43% hits; AID 434989;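 active = inhibition above its plate's threshold, mean inhibition of all tested compounds on the plate plus 3 SD, cut at about 37% in these data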;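 note: 0% = orexin A challenge wells and 100% = SB-334867-A antagonist wells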
# Target sequence (O43613 whole entry, looked up): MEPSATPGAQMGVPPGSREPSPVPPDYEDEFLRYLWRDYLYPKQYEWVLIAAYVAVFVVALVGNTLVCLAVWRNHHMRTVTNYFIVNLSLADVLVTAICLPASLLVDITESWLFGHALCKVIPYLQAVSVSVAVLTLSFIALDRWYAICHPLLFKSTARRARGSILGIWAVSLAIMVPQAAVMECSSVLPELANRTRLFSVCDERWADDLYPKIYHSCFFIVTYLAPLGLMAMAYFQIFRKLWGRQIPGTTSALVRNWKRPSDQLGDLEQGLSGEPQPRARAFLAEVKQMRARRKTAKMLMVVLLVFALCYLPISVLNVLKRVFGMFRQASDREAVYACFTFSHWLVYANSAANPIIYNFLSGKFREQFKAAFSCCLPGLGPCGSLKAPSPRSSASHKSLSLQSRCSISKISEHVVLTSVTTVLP
# zfTRPN1 agonist – activates the zebrafish TRPN1 channel; 220,000 compounds, 0.18% hits; activation, % at 3 µM; HEK293 zebrafish TRPN1-YFP, Fluo-8 calcium fluorescence; 100% = response to 87 µM carbachol;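 active = activation above its plate's cutoff, the mean activation of test wells on that plate plus 3 SD, cut at about 19% in these data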;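 note: 0% = DMSO alone and 100% = 87 µM carbachol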
#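 Material: zebrafish TRPN1-YFP in HEK293 cells; Doses: single test compound dose, 3 µM nominal, 0.3% DMSO; Timing: dye loading 1 h at 37 °C, then 30 min room temperature; Technique: intracellular calcium fluorescence with Fluo-8; Benchmarks: high carbachol 87 µM, low DMSO alone.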
# OX1R antag-2 – antagonists of human orexin 1 receptor (OX1R) | inhibition, % at 6.6 µM | 330,000 compounds, 1.8% hits | OX1R-expressing cells, FRET antagonist read-out; in the data active = inhibition mostly above about 38%, no sharp cut-off; inactive = mostly below about 40%;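 note: 0% = agonist challenge alone and 100% = reference antagonist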
# CHO parental Ca – counter-screen for OX1R antagonists: effect in parental CHO cells; inhibition, % at 5.6 µM; parental CHO-K1, ATP-induced calcium, Fluo-8 fluorescence; 330,000 compounds, 0.63% hits; AID 463079;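 active = inhibition above that plate's mean sample inhibition plus 3 SD, cut at about 26% in these data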;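 note: 0% = ATP-challenged DMSO wells and 100% = DMSO wells without ATP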
#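 Test system: untransfected parental CHO cell line; also added: ATP stimulus; dosing: 5.6 µM, single dose; signal: calcium-sensitive Fluo-8 fluorescence; measure: percent inhibition of ATP-evoked calcium rise, normalized to controls; benchmarks: low control ATP plus DMSO, high control DMSO only; replication: one well per compound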
# Starred values were filed as active, the others as inactive; / = not tested or not shown. This is a sample that favours compounds with a hit; in the whole collection about 3.2% have one here.
SMILES,GPR7 antag,TRPML3 ag,OX1R antag-1,zfTRPN1 agonist,OX1R antag-2,CHO parental Ca
CC1CCN(C(=O)COC(=O)c2ccc(Br)o2)CC1,-4.7,0.5,4.4,-0.4,13.0,-8.3
Cc1cc(N2CCN(C(=O)c3cccs3)CC2)c(F)cc1[N+](=O)[O-],-3.2,/,8.8,/,47.3,51.7*
CCOc1ccc(NS(=O)(=O)c2ccc(C(=O)N3CC(C)OC(C)C3)cc2)cc1 (centres undefined),/,/,73.1*,/,0.3,41.7*
O=C(Nc1c2ccccc2nc2ccccc12)C(Cl)(Cl)Cl,-10.7,1.4,1.1,2.1,69.3*,1.1
CCOC(=O)C1=CCN(Cc2ccccc2)CC1,-1.2,/,-17.9,/,15.3,-22.6
O=c1/c(=C\c2cc([N+](=O)[O-])cc([N+](=O)[O-])c2O)sc2nc3ccccc3n12,-3.4,0.4,5.7,0.5,72.2*,-0.1
COc1ccc(/C=C/C(=O)NCC(=O)N/N=C(/C)c2ccco2)cc1,-6.8,/,-7.7,/,13.4,-12.1
CN(C)c1ccc(-c2nnc(-c3ccccc3F)o2)cc1,1.6,/,-5.2,/,51.3*,-7.2
CC(C)c1ccc(S(=O)(=O)Nc2ccc(SC(F)F)cc2)cc1,-8.3,-0.3,-10.8,2.0,-2.2,42.1*
O=S(=O)(c1ccc(F)c(F)c1F)N1CCN(c2ncnc3sccc23)CC1,/,/,20.2,/,13.4,18.8
COc1ccc(OC)c(NC(=O)c2ccc(Cl)cc2)c1,-6.5,0.0,-30.6,-2.5,7.3,-1.4
CCCCNC(=O)c1cc2c(=O)n3cccc(C)c3nc2n(Cc2ccncc2)c1=N,-19.4,0.5,-21.8,-1.6,41.2*,-16.3
CCCC(=O)Nc1ccc(C(=O)Nc2cc(C(F)(F)F)ccc2Cl)cc1,-3.4,2.7,-4.8,2.8,31.4,68.9*
O=C(Nc1ccc(Cl)c(Cl)c1)O/N=C/c1ccncc1,8.6,2.3,27.3,5.2,44.5,31.0*
COc1ccc(C(CNC(=O)c2ccc(S(=O)(=O)N3CCCC3)cc2)N2CCOCC2)cc1 (centres undefined),-1.4,0.3,-19.3,1.1,9.3,-5.1
N=c1c(C(=O)NCc2ccco2)cc2c(=O)n3ccccc3nc2n1C1CCCC1,-13.6,/,-18.4,/,53.8*,-5.8
Cc1cc(C)n(CC(=O)N/N=C/c2cccs2)n1,-6.4,0.4,-16.4,-1.2,3.4,1.2
O=C(COC(=O)c1ccc([N+](=O)[O-])o1)NC1CCCCC1,/,/,-29.6,/,24.4*,-4.3
COCCCNC(=O)CCCCCNS(=O)(=O)c1ccc(Br)cc1,6.3,0.4,-28.6,0.2,19.1,-11.8
Cc1ccc(OCC(=O)Nc2cccc(S(=O)(=O)N3CCCCCC3)c2)c([N+](=O)[O-])n1,-1.8,2.1,-22.4,1.4,3.1,-14.5
Cc1ccc(NS(=O)(=O)c2ccc(C3CCCCC3)cc2)cc1,-11.1,0.7,56.3*,-1.4,11.3,42.1*
O=[N+]([O-])c1cccc(N/N=C/c2cccc(O)c2O)c1,3.0,-0.6,-2.2,-0.8,8.4,2.1
COc1ccc(OC)c(NC(=O)COC(=O)Cc2ccc(-c3ccccc3)cc2)c1,4.8,-0.1,-18.7,0.7,6.8,-16.7
Cc1ccc(C)c(NC(=O)CN(C)C(=O)Cc2coc3cc(C)c(C)cc23)c1,/,/,-14.8,/,22.6,-11.6
CCCN1C(=O)/C(=C/c2c(N3CCNC(=O)C3CC(=O)OCC)nc3c(C)cccn3c2=O)SC1=S (centres undefined),-5.9,11.6*,31.9,28.3*,22.9,14.0
SMILES,GPR7 antag,TRPML3 ag,OX1R antag-1,zfTRPN1 agonist,OX1R antag-2,CHO parental Ca
CN1CCN(c2ccc(NC(=O)c3ccc([N+](=O)[O-])o3)cc2Cl)CC1,-4.3,/,-6.8,/,53.6*,17.4
N#Cc1ccsc1NC(=O)CCN1CCN(C(c2ccccc2)c2ccccc2)CC1,-31.4,/,-50.8,/,24.1,-24.2
Cc1ccccc1-c1cc2c(nn1)-c1ccccc1C2=O,-4.3,0.7,-14.4,-0.8,72.0*,-38.0
O=C1N=c2ccccc2=C1c1[nH]c(=S)[nH]c1O,-1.3,-1.0,-11.1,-0.6,43.0*,5.1
Cn1c(N)c(S(=O)(=O)c2ccc(Br)cc2)c2nc3ccccc3nc21,-1.4,0.2,-8.7,0.1,4.3,-4.8
COC(=O)CCN(C(=O)c1cc([N+](=O)[O-])cc([N+](=O)[O-])c1)c1ccccn1,-9.2,0.9,-17.2,0.4,66.3*,0.6
COc1ccc(/C=C2\CCc3c2nc2ccccc2c3C(=O)O)cc1OC,-2.2,1.1,0.3,0.6,75.2*,6.6
CC(=O)c1sc(NC(=O)CN2C(=O)C3CCCCC3C2=O)nc1-c1ccccc1 (centres undefined),/,/,-10.1,/,14.6,-17.5
Cc1ccc(S(=O)(=O)N2[C@@H](c3ccccc3)C(C(=O)O)=CC[C@H]2c2ccc(Cl)c(Cl)c2)cc1,/,/,-4.9,/,55.4*,-13.6
CC1CCCN(C2=C(NS(=O)(=O)c3ccc(Cl)cc3)C(=O)c3ccccc3C2=O)C1 (centres undefined),8.5,0.6,-19.8,-0.9,29.8,-1.8
Cn1c(N)c(C(=O)Nc2ccccc2F)sc1=S,-8.6,-0.1,-14.2,-1.0,5.8,-6.9
CCc1ccccc1N(C(=O)c1ccco1)C(C(=O)NC1CCCC1)c1cccnc1 (centres undefined),-14.8,/,-23.2,/,14.1,-24.8
COc1ccccc1CC(=O)N(CCC1=CCCCC1)c1c(N)n(Cc2ccccc2)c(=O)[nH]c1=O,/,/,-19.7,/,25.9,-20.6
CC(C)C(=O)N1CCN(c2ccc(NC(=O)c3ccc([N+](=O)[O-])o3)cc2)CC1,-7.0,1.0,-8.7,1.0,46.0*,-2.1
c1nc(C2CCCCC2)cc2cc3c(cc12)OCO3,/,/,1.6,/,7.1,-26.3
CC(C)C(=O)N[C@@H]1c2ccccc2CC[C@@H]1O,/,/,-10.1,/,2.5,-3.5
COCCCNC(=O)CN1C(=O)/C(=C/c2ccccc2)Sc2ccccc21,-7.6,0.1,-4.3,0.4,67.8*,0.6
CC1(C(=O)N2CC3(CC(c4cccc([N+](=O)[O-])c4)=NO3)C[C@H]2C(=O)NCC(N)=O)CC1 (some centres undefined),-5.7,0.0,-5.6,1.1,48.4*,-2.4
CC(C)(C)C(=O)NC(=S)NNC(=O)c1ccc(-c2ccccc2)cc1,103.1*,116.7*,102.7*,197.4*,-5.0,100.3*
O=C(N/N=C/C(Br)=C\c1ccccc1)c1cccs1,-12.5,0.2,-6.5,-1.9,39.6*,-9.9
Oc1[nH]c(=S)sc1/C=C1\C(c2ccccc2)=Nc2ccccc21,4.6,1.7,23.2,1.3,75.7*,17.6
CCCN(CCC)S(=O)(=O)c1cccc(C(=O)N=c2sccn2C)c1,-15.9,/,-19.8,/,24.6,-11.2
Cc1ccc2[nH]c(=O)c(CN(C(=O)c3cccc([N+](=O)[O-])c3)C(C)C)cc2c1,-5.0,0.5,5.1,0.4,51.4*,-15.5
CCOC(=O)c1cc2cc3ccccc3cc2[nH]1,5.6,0.4,-7.8,1.4,37.6*,6.5
COCCNC(=O)c1cc2c(=O)n3cccc(C)c3nc2n(Cc2ccncc2)c1=N,-16.4,-0.8,-20.8,0.8,49.3*,-8.8
COc1ccccc1-c1ccc(SCc2ccc([N+](=O)[O-])cc2)nn1,4.5,0.4,-34.6,-0.2,6.8,-9.8
